Experiments:
Format in all cases: functional
SF-539 = assay: Growth inhibition of human SF539 cells after 48 hrs by sulforhodamine B assay; settings: SF-539, 48 h
Procedure, shortened: (§1)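 Adherent lines plated and held 24 h at 37 °C, 5% CO2, 100% humidity; time-zero plates TCA-fixed at drug addition. Drugs from DMSO stocks were made into five concentrations by 10-fold or half-log serial dilution and applied for 48 h continuous exposure. Cells were fixed with cold TCA (10% final) for 60 min at 4 °C, then stained with 0.4% SRB in 1% acetic acid for 10 min. Dye was solubilized in 10 mM Tris base and read at 515 nm. GI50 was taken from log concentration–growth curves.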

NCI-H23 = assay: Growth inhibition of human NCI-H23 cells after 48 hrs by sulforhodamine B assay; settings: NCI-H23, 48 h
Procedure, shortened: (§2)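 NCI 60-line panel, five concentrations (0.01–100 µM) from DMSO stock diluted in medium with gentamicin. Cells were plated 24 h before dosing, with time-zero plates fixed at drug addition, then exposed 48 h at 37 °C, 5% CO₂. Adherent cells were fixed with cold TCA (10% final) and suspension cells with 16% TCA. Staining used 0.4% SRB, solubilised in 10 mM Tris and read at 515 nm. GI₅₀ was taken from log concentration–% growth curves.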

UACC-257 = assay: Growth inhibition of human UACC257 cells after 48 hrs by sulforhodamine B assay; settings: UACC-257, 48 h; procedure, shortened: as §1
SR = assay: Growth inhibition of human SR cells after 48 hrs by sulforhodamine B assay
Procedure, shortened: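 Suspension leukemia line pre-incubated 24 h at 37 °C, 5% CO2; time-zero plates fixed at drug addition. Five drug concentrations were made by serial dilution from DMSO stocks and applied for 48 h. Settled cells were fixed with 80% TCA (16% final), stained with 0.4% SRB in 1% acetic acid, solubilized in 10 mM Tris base, and read at 515 nm. GI50 = concentration giving 50% decrease in net growth.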

U-251 = assay: Growth inhibition of human U251 cells after 48 hrs by sulforhodamine B assay; settings: U-251, 48 h; procedure, shortened: as §1
OVCAR-5 = assay: Growth inhibition of human OVCAR5 cells after 48 hrs by sulforhodamine B assay; settings: OVCAR-5, 48 h; procedure, shortened: as §2
NCI/ADR-RES = assay: Growth inhibition of human NCI/ADR-RES cells after 48 hrs by sulforhodamine B assay; procedure, shortened: as §2
[1] = Cytotoxicity against human melanoma cells after 48 hrs by sulforhodamine B assay; settings: Melanoma cell
Procedure, shortened: (§3)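 NCI five-dose screen: about 60 human tumour lines grouped into nine subpanels were plated and incubated 24 h before dosing. Compounds went in as DMSO stock and were diluted in medium to five final concentrations (0.01–100 µM). Exposure was 48 h continuous at 37 °C, 5% CO₂, followed by TCA fixation and SRB staining read at 515 nm. Per-line GI₅₀, TGI and LC₅₀ came from log concentration–% growth curves, averaged per subpanel as MG-MID.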

MDA-MB-435 = assay: Growth inhibition of human MDA-MB-435 cells after 48 hrs by sulforhodamine B assay; settings: MDA-MB-435, 48 h; procedure, shortened: as §2
SW-620 = assay: Growth inhibition of human SW620 cells after 48 hrs by sulforhodamine B assay; settings: SW-620, 48 h; procedure, shortened: as §1
786-0 = assay: Growth inhibition of human 786-0 cells after 48 hrs by sulforhodamine B assay; settings: 786-0, 48 h; procedure, shortened: as §2
[2] = Cytotoxicity against human lung cancer cells after 48 hrs by sulforhodamine B assay; settings: Cancer cell lines; procedure, shortened: as §3
PC-3 = assay: Growth inhibition of human PC3 cells after 48 hrs by sulforhodamine B assay; settings: PC-3, 48 h; procedure, shortened: as §2
HOP-92 = assay: Growth inhibition of human HOP92 cells after 48 hrs by sulforhodamine B assay; settings: HOP-92, 48 h; procedure, shortened: as §2
EKVX = assay: Growth inhibition of human EKVX cells after 48 hrs by sulforhodamine B assay; procedure, shortened: as §2
NCI-H226 = assay: Growth inhibition of human NCI-H226 cells after 48 hrs by sulforhodamine B assay; settings: NCI-H226, 48 h; procedure, shortened: as §2
SK-MEL-2 = assay: Growth inhibition of human SK-MEL-2 cells after 48 hrs by sulforhodamine B assay; settings: SK-MEL-2, 48 h; procedure, shortened: as §1
T47D = assay: Growth inhibition of human T47D cells after 48 hrs by sulforhodamine B assay; procedure, shortened: as §1
OVCAR-4 = assay: Growth inhibition of human OVCAR4 cells after 48 hrs by sulforhodamine B assay; settings: OVCAR-4, 48 h; procedure, shortened: as §2
SF-295 = assay: Growth inhibition of human SF295 cells after 48 hrs by sulforhodamine B assay; settings: SF-295, 48 h; procedure, shortened: as §2
SNB-19 = assay: Growth inhibition of human SNB19 cells after 48 hrs by sulforhodamine B assay; settings: SNB-19, 48 h; procedure, shortened: as §1
[3] = Growth inhibition of human NCI-H322 cells after 48 hrs by sulforhodamine B assay; settings: NCI-H322, 48 h; procedure, shortened: as §2
[4] = Cytotoxicity against human colon cancer cells after 48 hrs by sulforhodamine B assay; settings: Cancer cell lines; procedure, shortened: as §3
MOLT-4 = assay: Growth inhibition of human MOLT4 cells after 48 hrs by sulforhodamine B assay; settings: MOLT-4, 48 h; procedure, shortened: as §2
HCT-116 = assay: Growth inhibition of human HCT116 cells after 48 hrs by sulforhodamine B assay; settings: HCT-116, 48 h; procedure, shortened: as §2
DU-145 = assay: Growth inhibition of human DU145 cells after 48 hrs by sulforhodamine B assay; settings: DU-145, 48 h; procedure, shortened: as §2
[5] = Cytotoxicity against human breast cancer cells after 48 hrs by sulforhodamine B assay; settings: Cancer cell lines; procedure, shortened: as §3
ACHN = assay: Growth inhibition of human ACHN cells after 48 hrs by sulforhodamine B assay; procedure, shortened: as §2
UO-31 = assay: Growth inhibition of human UO31 cells after 48 hrs by sulforhodamine B assay; settings: UO-31, 48 h; procedure, shortened: as §1
[6] = read-out: LC50 (the source's name)

Question: For N#Cc1cnn(C(=O)c2nn(-c3ccc(Cl)cc3)cc2O)c1N, which GI50 (SF-539) is on record?
Answer: 320 nM

Question: What about the GI50 (NCI-H23) of the same molecule?
Answer: 370 nM

Question: What about the GI50 (UACC-257) of the same molecule?
Answer: 560 nM

Question: What about the GI50 (SR) of the same molecule?
Answer: 280 nM

Question: What about the GI50 (U-251) of the same molecule?
Answer: 290 nM

Question: And the GI50 (OVCAR-5)?
Answer: 640 nM

Question: What about the GI50 (NCI/ADR-RES) of the same molecule?
Answer: 370 nM

Question: And the GI50 [1]?
Answer: 460 nM

Question: What about the TGI [1] of the same molecule?
Answer: 11.9 µM

Question: And the CC50 [1, 6]?
Answer: 65 µM

Question: And the GI50 (MDA-MB-435)?
Answer: 290 nM

Question: What about the GI50 (SW-620) of the same molecule?
Answer: 520 nM

Question: And the GI50 (786-0)?
Answer: 660 nM

Question: What about the GI50 [2] of the same molecule?
Answer: 320 nM

Question: What about the LC50 (concentration causing 50% net cell kill) [2] of the same molecule?
Answer: 69.4 µM

Question: And the TGI [2]?
Answer: 10.8 µM

Question: And the GI50 (PC-3)?
Answer: 330 nM

Question: What about the GI50 (HOP-92) of the same molecule?
Answer: 400 nM

Question: And the GI50 (EKVX)?
Answer: 380 nM

Question: What about the GI50 (NCI-H226) of the same molecule?
Answer: 370 nM

Question: What about the GI50 (SK-MEL-2) of the same molecule?
Answer: 910 nM

Question: What about the GI50 (T47D) of the same molecule?
Answer: 300 nM

Question: What about the GI50 (OVCAR-4) of the same molecule?
Answer: 460 nM

Question: And the GI50 (SF-295)?
Answer: 160 nM

Question: And the GI50 (SNB-19)?
Answer: 450 nM

Question: And the GI50 [3]?
Answer: 440 nM

Question: What about the GI50 [4] of the same molecule?
Answer: 610 nM

Question: What about the TGI [4] of the same molecule?
Answer: 12.6 µM

Question: What about the CC50 [4, 6] of the same molecule?
Answer: 64.3 µM

Question: What about the GI50 (MOLT-4) of the same molecule?
Answer: 290 nM

Question: And the GI50 (HCT-116)?
Answer: 260 nM

Question: What about the GI50 (DU-145) of the same molecule?
Answer: 570 nM

Question: And the GI50 [5]?
Answer: 430 nM

Question: And the LC50 [5]?
Answer: 64.3 µM

Question: What about the TGI [5] of the same molecule?
Answer: 14.4 µM

Question: What about the GI50 (ACHN) of the same molecule?
Answer: 320 nM

Question: And the GI50 (UO-31)?
Answer: 300 nM
